# From PubChem BioAssay
# The source made the active and inactive calls.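 How the source made its calls, unless noted: active means viability at or below 10% of carrier control in both of two separate runs; inconclusive means viability at or below 10% in only one of the two runs; inactive means the rest.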
# Columns and labels:
# [1] = reducers of endogenous Her2 protein level, primary screen, SKBR3 breast tumor cells, AlphaScreen, ATP viability (AID 461;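 active means Her2 level under about 52% in both replicate screens, with viability over 70% of control, limit read from the data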;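 on Her2 level: lower value means less Her2 protein in the cells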;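 on viability: percent of carrier control wells set as 100% viability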); details: 18-24 h, measured here: SKBR3 viability, ATP luminescence, at 10 µM
# [2] = molecular target: Receptor tyrosine-protein kinase erbB-2 (Homo sapiens) (UniProt P04626); assay: as above; details: 18-24 h, at 10 µM, stronger effect = lower value
# Sequence of Receptor tyrosine-protein kinase erbB-2 (Homo sapiens) (P04626 whole entry, looked up): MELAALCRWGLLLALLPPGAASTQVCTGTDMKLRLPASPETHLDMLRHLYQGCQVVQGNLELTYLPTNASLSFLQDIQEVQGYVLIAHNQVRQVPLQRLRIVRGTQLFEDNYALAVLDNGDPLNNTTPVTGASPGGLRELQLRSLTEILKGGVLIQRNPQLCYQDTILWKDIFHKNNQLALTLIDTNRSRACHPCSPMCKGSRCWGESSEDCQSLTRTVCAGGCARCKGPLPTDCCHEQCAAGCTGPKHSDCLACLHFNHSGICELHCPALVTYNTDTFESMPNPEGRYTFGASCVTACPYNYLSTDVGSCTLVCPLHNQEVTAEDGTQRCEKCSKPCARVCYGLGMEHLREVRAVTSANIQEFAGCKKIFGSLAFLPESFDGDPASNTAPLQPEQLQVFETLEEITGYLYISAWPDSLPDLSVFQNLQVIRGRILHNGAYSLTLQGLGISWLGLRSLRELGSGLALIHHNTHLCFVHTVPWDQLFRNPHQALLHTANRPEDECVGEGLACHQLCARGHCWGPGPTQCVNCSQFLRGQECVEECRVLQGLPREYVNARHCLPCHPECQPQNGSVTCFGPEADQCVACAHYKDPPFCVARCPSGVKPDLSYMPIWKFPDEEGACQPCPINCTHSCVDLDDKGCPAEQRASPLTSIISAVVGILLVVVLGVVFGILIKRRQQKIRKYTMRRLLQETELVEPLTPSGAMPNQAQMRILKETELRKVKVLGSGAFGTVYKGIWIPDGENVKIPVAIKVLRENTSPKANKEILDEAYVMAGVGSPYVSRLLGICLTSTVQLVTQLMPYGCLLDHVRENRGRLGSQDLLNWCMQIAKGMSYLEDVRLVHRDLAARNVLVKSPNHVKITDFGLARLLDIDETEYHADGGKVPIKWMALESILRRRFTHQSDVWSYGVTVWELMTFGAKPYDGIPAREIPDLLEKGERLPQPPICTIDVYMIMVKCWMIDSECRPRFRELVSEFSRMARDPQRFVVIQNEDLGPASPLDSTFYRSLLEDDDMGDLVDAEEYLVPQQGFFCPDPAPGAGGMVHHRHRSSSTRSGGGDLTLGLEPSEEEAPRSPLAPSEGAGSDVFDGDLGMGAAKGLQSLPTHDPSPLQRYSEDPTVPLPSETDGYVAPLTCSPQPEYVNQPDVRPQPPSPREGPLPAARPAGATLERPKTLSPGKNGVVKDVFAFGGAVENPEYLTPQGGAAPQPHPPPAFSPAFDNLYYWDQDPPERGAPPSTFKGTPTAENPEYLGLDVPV
# [3] = SK-BR-3 cell growth inhibitors, pilot screen, 24 h, human (AID 572); details: SK-BR-3 viability, CellTiter-Glo luminescence, at 10 µM, stronger effect = lower value;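 further: compound exposure lasted between 18 and 24 h rather than exactly 24 h; 100% = carrier-treated control wells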
# [4] = HUVEC growth inhibition – cell-based, human, primary screen (AID 575;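 active means viability at or below 30% in both replicate assays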;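 further: 100% = median of untreated cell wells with 0.1% DMSO on each plate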); details: HUVEC proliferation, CellTiter-Glo luminescence, 72 h; at 10 µM; stronger effect = lower value
# How it was run: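 Assay system: Primary human umbilical vein endothelial cells | Quantity: 1250 cells per well | Medium: Supplemented EBM, 2% fetal bovine serum | Detection: CellTiter-Glo luminescence measuring cellular ATP | Read-out: % viability vs DMSO wells | Plate: Collagen-coated 384-well format | Times: 72 h exposure, 37 °C, 5% CO2, 30 min RT equilibration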
# [5] = reversal of MRP1-mediated doxorubicin resistance, pilot screen, H69AR cells, doxorubicin co-treatment (AID 601;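 active means viability loss from added drug above about 55%, and viability with drug at most 40%, in both replicates, limit read from the data, passing the limit was not always enough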); details: CellTiter-Glo, 72 h, at 10 µM; for differential viability (reversal): stronger effect = higher value
# [6] = 384-well plate pilot, post-Golgi transport modulator project, inhibition of yeast transport mutant growth (AID 636; in the data active means inhibition above about 31%); details: absorbance 615 nm, about 18 h, stronger effect = higher value
# [7] = growth suppression of yeast trafficking mutant, preliminary HTS, modulators of trafficking downstream of Golgi apparatus project, 1536-format plate, OD 615 nm (AID 637; in the data active means inhibition above about 30%); details: yeast transport mutant growth, absorbance 615 nm, 18 h; stronger effect = higher value
# [8] = H69AR cells + 2 uM doxorubicin, measured here: viability with 2 uM doxorubicin, stronger effect = lower value
# [9] = H69AR cells, compound alone cytotoxicity
SMILES,viability [1] [%],Her2 level [2],viability [3],viability [4],differential viability (reversal) ([5]; H69AR cells + 2 uM doxorubicin),"viability [5, 8] [%]","viability [5, 9] [%]",inhibition [6],inhibition [7]
Cc1ccc2c(c1)c1c(n2CC(O)Cn2c(C)nc3ccccc32)/C(=N\O)CCC1 (configuration not stated),108,76.5% (inactive),108% (inactive),1.52% (active),-12.7% (inactive),44.1,31.5,-4.27% (inactive),15.4% (inactive)
OC(CN1CCOCC1)Cn1c(-c2cccc(Cl)c2)nc2ccccc21 (configuration not stated),100,80% (inactive),100% (inactive),54.4% (inactive),-47.5% (inactive),66,18.5,-6.75% (inactive),-1.11% (inactive)
CCn1cc(C(=O)OCC(=O)OC2CC(C)CCC2C(C)C)c(=O)c2ccc(C)nc21 (configuration not stated),94.5,67.5% (inactive),94.5% (inactive),35.3% (inactive),-1.67% (inactive),46.3,44.7,78.4% (active),-1.45% (inactive)
CCSc1nnc(NC(=O)c2ccccn2)s1,92,80.5% (inactive),92% (inactive),18.4% (active),-14% (inactive),34.8,20.8,4.03% (inactive),9.21% (inactive)
Cc1ccc2c(C)nc(Nc3nc(CSc4nnnn4-c4ccccc4)cc(=O)[nH]3)nc2c1,98,80% (inactive),98% (inactive),48.6% (inactive),-27.3% (inactive),78,50.7,-5.47% (inactive),1.31% (inactive)
COc1ccccc1-c1c(C)nn2c(N3CCC4(CC3)OCCO4)cc(C)nc12,90,89% (inactive),90% (inactive),99.3% (inactive),30.6% (inactive),29.3,60,-1.05% (inactive),-2.42% (inactive)
Cc1ccc(NC(=O)c2oc3ccc(S(=O)(=O)N4CCOCC4)cc3c2C)cc1C,91,83.5% (inactive),91% (inactive),51.6% (inactive),-5.16% (inactive),48.6,43.4,-5.26% (inactive),2.54% (inactive)
N#CC(C(=O)C1CCCCC1)c1nc2ccccc2[nH]1 (configuration not stated),91.5,89.5% (inactive),91.5% (inactive),82% (inactive),-19.9% (inactive),76.1,56.1,0.66% (inactive),20.6% (inactive)
CCC(Sc1nc2n[nH]c(C)c2c(=N)n1-c1cc(Cl)ccc1C)C(=O)N1CCOCC1 (configuration not stated),92.5,96% (inactive),92.5% (inactive),71.2% (inactive),29.3% (inactive),17,46.3,2.37% (inactive),-10% (inactive)
O=C(NC1CCc2ccccc21)C1CCN(S(=O)(=O)c2ccc(-n3cnnn3)cc2)CC1 (configuration not stated),74.5,85% (inactive),74.5% (inactive),96.4% (inactive),-8.48% (inactive),63.5,55,-2.63% (inactive),-0.36% (inactive)
Cc1cc(C)c2c(n1)nn1c(N3CCN(c4ccccc4C)CC3)cc(C)nc21,73.5,95.5% (inactive),73.5% (inactive),92.4% (inactive),-0.53% (inactive),73.6,73.1,1.18% (inactive),6.73% (inactive)
O=C(Nc1sc2c(c1C(=O)NCc1ccco1)CCCC2)c1ccc2c(c1)OCO2,89.5,92.5% (inactive),89.5% (inactive),78.7% (inactive),-11.3% (inactive),72.7,61.4,1.22% (inactive),-6.35% (inactive)
CCOC(=O)c1ccc(N2C(=O)CC(Sc3nnc(C)s3)C2=O)cc1 (configuration not stated),103,100% (inactive),103% (inactive),102% (inactive),4.82% (inactive),46.2,51,-8.4% (inactive),-6.67% (inactive)
C=C(C)COc1ccc(-c2nc(N)ncc2Oc2ccccc2OCC)c(O)c1,79,84.5% (inactive),79% (inactive),85.5% (inactive),-12.4% (inactive),51.6,39.1,-0.66% (inactive),24.4% (inactive)
COc1ccc(N2C(=O)C(Cl)=C(Nc3c(C)n(C)n(-c4ccccc4)c3=O)C2=O)cc1,94,68% (inactive),94% (inactive),81.1% (inactive),10% (inactive),35.3,45.3,-1.71% (inactive),-6.03% (inactive)
CC(C)Cn1c(=O)c(C(=O)NCc2ccccn2)c(O)c2ccccc21,110,78.5% (inactive),110% (inactive),61.4% (inactive),-15% (inactive),67.3,52.3,-7.43% (inactive),-3.17% (inactive)
COc1ccc(OCC(=O)N2CCN(C(=O)COc3ccc(Br)cc3)CC2)cc1,84.5,95.5% (inactive),84.5% (inactive),81.3% (inactive),7.19% (inactive),40.4,47.6,-2.67% (inactive),3.71% (inactive)

SMILES,viability [1] [%],Her2 level [2],viability [3],viability [4],differential viability (reversal) ([5]; H69AR cells + 2 uM doxorubicin),"viability [5, 8] [%]","viability [5, 9] [%]",inhibition [6],inhibition [7]
Cc1csc2ncc(C(=O)Nc3ccccc3Cl)c(=O)n12,87.5,86% (inactive),87.5% (inactive),66.8% (inactive),3.82% (inactive),44.5,48.3,-4.13% (inactive),4.5% (inactive)
Cc1c(C(=O)NC2CCCc3ccccc32)oc2ccc(S(=O)(=O)N3CCOCC3)cc12 (configuration not stated),94.5,89.5% (inactive),94.5% (inactive),84.9% (inactive),1.53% (inactive),50.7,52.2,-2% (inactive),1.29% (inactive)
N#C/C(C(=O)NCc1ccco1)=C1/SC(Cc2ccc(F)cc2)C(=O)N1c1ccccc1 (configuration not stated),112,84% (inactive),112% (inactive),88.3% (inactive),-10.3% (inactive),58.3,48,-3.68% (inactive),-1.64% (inactive)
O=C(NCc1ccco1)c1cc2c(s1)CSC2,97.5,88% (inactive),97.5% (inactive),82.8% (inactive),-26.3% (inactive),83.6,57.3,-0.92% (inactive),2.86% (inactive)
CCOc1ccc2nc(NC(=O)C3CCCN(S(=O)(=O)c4c(C)noc4C)C3)sc2c1 (configuration not stated),124,74% (inactive),124% (inactive),49.7% (inactive),-23.4% (inactive),71.2,47.9,6.28% (inactive),7.5% (inactive)
CCOC(=O)c1nnc2cc(-c3ccc(Br)cc3)nn2c1C,76.5,93.5% (inactive),76.5% (inactive),70.3% (inactive),6.1% (inactive),43.6,49.7,4.55% (inactive),-5.24% (inactive)
CCOC(=O)c1c(C)oc2c1c(C(c1ccncc1)N1CCOCC1)c(O)c1ccccc12 (configuration not stated),104,85% (inactive),104% (inactive),9.39% (active),-5.27% (inactive),6.38,1.11,-0.13% (inactive),-3.49% (inactive)
COC(=O)c1ccccc1S(=O)(=O)N(Cc1cc2cc3c(cc2[nH]c1=O)OCO3)C1CCCCC1,83,98.5% (inactive),83% (inactive),82.6% (inactive),-7.41% (inactive),67.4,60,4.74% (inactive),-2% (inactive)
CCn1c2ccccc2c2cc(NC(=O)Cc3ccc(S(=O)(=O)N4CCOCC4)s3)ccc21,83,76.5% (inactive),83% (inactive),9.02% (active),-10.1% (inactive),60.2,50.1,-1.84% (inactive),-2.73% (inactive)
C=CCn1c(COc2ccc(Cl)cc2)nnc1SCC(=O)N1CC(=O)Nc2ccccc21,92,76.5% (inactive),92% (inactive),65.5% (inactive),-10.9% (inactive),73.5,62.7,-5.2% (inactive),-3.02% (inactive)
CCOC(=O)c1sc(Nc2nc3c(OC)cccc3s2)nc1C,81.5,72% (inactive),81.5% (inactive),63.3% (inactive),-7.45% (inactive),66.6,59.2,0.13% (inactive),-4.76% (inactive)
Cc1ccc(/C=c2\s/c(=C(/C#N)C(=O)N3CCCC3)n(Cc3ccco3)c2=O)s1,87.5,79% (inactive),87.5% (inactive),59.3% (inactive),15.8% (inactive),28.1,43.9,-1.95% (inactive),1.9% (inactive)
c1ccc2c(-c3nc(C4CCCCC4)no3)cc(-c3ccncc3)nc2c1,72.5,69% (inactive),72.5% (inactive),66.6% (inactive),-5.85% (inactive),49.4,43.6,45.3% (active),8.23% (inactive)
C=CCSC1=C(C#N)C(c2ccccc2C)CC(=O)N1 (configuration not stated),95.5,99% (inactive),95.5% (inactive),89% (inactive),-0.42% (inactive),10.6,10.1,-2.21% (inactive),-2.38% (inactive)
N#CC1=C(SCC(=O)NC23CC4CC(CC(C4)C2)C3)NC(=O)C(C#N)C12CCCCC2 (configuration not stated),74,76% (inactive),74% (inactive),54.1% (inactive),-5.21% (inactive),41,35.8,-5.48% (inactive),-5.4% (inactive)
Cc1ccc(S(=O)(=O)c2cc3c(=O)n4ccccc4nc3n(CC3CCCO3)c2=N)cc1C (configuration not stated),83,77.5% (inactive),83% (inactive),69.9% (inactive),2.4% (inactive),53.5,55.9,-4.86% (inactive),2.95% (inactive)
